In data set [1] the target is Tyrosine-protein kinase Lck (Homo sapiens, UniProt P06239). Put plainly: Inhibition of Lck by luminescence based kinase assay.
In the next data set the target is T1, Ephrin type-B receptor 4 (Homo sapiens, UniProt P54760).
T1 sequence (P54760 whole entry): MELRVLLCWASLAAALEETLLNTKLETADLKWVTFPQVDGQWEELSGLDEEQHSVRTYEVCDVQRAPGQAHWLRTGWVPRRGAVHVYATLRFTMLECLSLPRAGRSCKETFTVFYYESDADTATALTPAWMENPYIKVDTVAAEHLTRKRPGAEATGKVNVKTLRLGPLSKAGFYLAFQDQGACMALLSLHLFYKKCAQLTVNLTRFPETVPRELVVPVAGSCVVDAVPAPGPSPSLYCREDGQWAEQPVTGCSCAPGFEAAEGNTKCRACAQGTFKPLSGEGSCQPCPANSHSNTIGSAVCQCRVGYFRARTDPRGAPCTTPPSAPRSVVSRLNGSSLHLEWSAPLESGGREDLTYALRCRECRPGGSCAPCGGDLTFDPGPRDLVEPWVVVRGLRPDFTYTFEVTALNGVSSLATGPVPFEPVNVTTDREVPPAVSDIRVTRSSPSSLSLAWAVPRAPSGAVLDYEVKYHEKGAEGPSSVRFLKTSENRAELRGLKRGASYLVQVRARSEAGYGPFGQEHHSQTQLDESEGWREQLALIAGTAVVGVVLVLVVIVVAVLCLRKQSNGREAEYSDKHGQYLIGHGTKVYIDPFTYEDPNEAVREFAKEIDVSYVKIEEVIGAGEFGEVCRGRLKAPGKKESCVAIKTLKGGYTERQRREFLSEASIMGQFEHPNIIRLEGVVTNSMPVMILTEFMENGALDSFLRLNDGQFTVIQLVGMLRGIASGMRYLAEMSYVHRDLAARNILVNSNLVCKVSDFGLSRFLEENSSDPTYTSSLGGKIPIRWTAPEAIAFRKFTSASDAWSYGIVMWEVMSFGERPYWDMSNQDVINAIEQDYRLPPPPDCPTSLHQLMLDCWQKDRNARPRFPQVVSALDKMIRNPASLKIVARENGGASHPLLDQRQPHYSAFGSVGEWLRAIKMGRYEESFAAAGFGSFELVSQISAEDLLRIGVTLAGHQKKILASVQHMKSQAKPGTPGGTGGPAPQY
As to the kind of experiment: Inhibition of EphB4 by luminescence based kinase assay.

A short description of data set [2]: AUC (0 to infinity) in BALB/c mouse at 5 mg/kg, iv. In kind it is ADME, organism-based. Further details: time infinity, dose 5 mg/kg, route intravenous. The settings on record: plasma. Put shortly:
(§1)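 Male BALB/c mice (~25 g); fasted overnight for single p.o. dosing, not fasted for i.v. or i.p. dosing. Composite blood sampling, n=3 per time point: 5, 15, 30 min, 1, 3, 6, 24, 48 hr after i.v. dose; 0.5, 1, 3, 5, 8, 24, 30, 48 hr after p.o. or i.p. dose. Heparinized plasma, both parent and N-oxide measured by LC/MS/MS (MRM 494.2/98.1 and 510.2/98.1); non-compartmental analysis, AUC by linear trapezoidal rule.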

Data set [3] is described as follows: AUC (0 to infinity) in BALB/c mouse at 5 mg/kg, ip. It is filed as ADME, organism-based. Further details: time infinity, dose 5 mg/kg, route intraperitoneal. The settings on record: plasma. Put shortly: as §1
Data set [4] is described as follows: AUC (0 to infinity) in Sprague-Dawley rat at 5 mg/kg, iv. It is filed as ADME, organism-based. Further details: time infinity, dose 5 mg/kg, route intravenous. The note with it: plasma.
Data set [5] can be described thus: AUC (0 to infinity) in Sprague-Dawley rat at 5 mg/kg, ip. In kind it is ADME, organism-based. Further details: time infinity, dose 5 mg/kg, route intraperitoneal. The settings on record: plasma.
Data set [6] is described as follows: Drug level in BALB/c mouse plasma at 5 mg/kg, iv. In kind it is ADME, organism-based. More on the design: dose 5 mg/kg, route intravenous. Put shortly: as §1
In data set [7] the test system is Mus musculus. Put plainly: Drug level in BALB/c mouse plasma at 5 mg/kg, ip. In kind it is ADME, organism-based. Further details: dose 5 mg/kg, route intraperitoneal. The note with it: in vivo. The method in brief: as §1
Data set [8] in a line: Drug level in Sprague-Dawley rat plasma at 5 mg/kg, iv. It is filed as ADME, organism-based. More on the design: dose 5 mg/kg, route intravenous.
Data set [9] relates to Rattus norvegicus. Put plainly: Drug level in Sprague-Dawley rat plasma at 5 mg/kg, ip. In kind it is ADME, organism-based. More on the design: dose 5 mg/kg, route intraperitoneal. The settings on record: in vivo.
Data set [10] is described as follows: Half life in BALB/c mouse at 5 mg/kg, iv. It is filed as ADME, organism-based. More on the design: dose 5 mg/kg, route intravenous. The note with it: in vivo. Put shortly:
as §1

Data set [11] in a line: Half life in BALB/c mouse at 5 mg/kg, ip. In kind it is ADME, organism-based. More on the design: dose 5 mg/kg, route intraperitoneal. The settings on record: in vivo. Put shortly:
as §1

Data set [12] in a line: Half life in Sprague-Dawley rat at 5 mg/kg, iv. More on the design: dose 5 mg/kg, route intravenous. In kind it is ADME, organism-based. The settings on record: in vivo.
A short description of data set [13]: Half life in Sprague-Dawley rat at 5 mg/kg, ip. It is filed as ADME, organism-based. Further details: dose 5 mg/kg, route intraperitoneal. The note with it: in vivo.
Data set [14] can be described thus: Volume of distribution in BALB/c mouse at 5 mg/kg, iv. It is filed as ADME, organism-based. Further details: dose 5 mg/kg, route intravenous. The note with it: in vivo.
Data set [15] deals with Mus musculus. As to the kind of experiment: Volume of distribution in BALB/c mouse at 5 mg/kg, ip. In kind it is ADME, organism-based. Further details: dose 5 mg/kg, route intraperitoneal. The settings on record: in vivo. The method in brief:
as §1

Data set [16] in a line: Volume of distribution in Sprague-Dawley rat at 5 mg/kg, iv. The note with it: in vivo. It is filed as ADME, organism-based. More on the design: dose 5 mg/kg, route intravenous.
Data set [17] has as its system Rattus norvegicus. Put plainly: Volume of distribution in Sprague-Dawley rat at 5 mg/kg, ip. It is filed as ADME, organism-based. More on the design: dose 5 mg/kg, route intraperitoneal. The settings on record: in vivo.
Data set [18] is described as follows: Clearance in BALB/c mouse at 5 mg/kg, iv. In kind it is ADME, organism-based. More on the design: dose 5 mg/kg, route intravenous. The settings on record: in vivo. Put shortly:
as §1

Data set [19] in a line: Clearance in BALB/c mouse at 5 mg/kg, ip. In kind it is ADME, organism-based. Further details: dose 5 mg/kg, route intraperitoneal. The note with it: in vivo. Put shortly: as §1
A short description of data set [20]: Clearance in Sprague-Dawley rat at 5 mg/kg, iv. It is filed as ADME, organism-based. Further details: dose 5 mg/kg, route intravenous. The note with it: in vivo.
A short description of data set [21]: Clearance in Sprague-Dawley rat at 5 mg/kg, ip. Further details: dose 5 mg/kg, route intraperitoneal. The note with it: in vivo. It is filed as ADME, organism-based.
Data set [22] deals with Mus musculus. As to the kind of experiment: AUC (0 to infinity) in BALB/c mouse assessed as AUC of ([7-(2,6-Dichloro-phenyl)-5-methyl-benzo[1,2,4]triazin-3-yl]-[4-(2-pyrrolidin-1-yl-ethoxy)-phenyl]-amine) at 5 mg/kg, iv. In kind it is ADME, organism-based, Plasma. Further details: time infinity, dose 5 mg/kg, route intravenous. The note with it: in vivo. The method in brief: as §1

For data set [23], the system named is Mus musculus. Put plainly: AUC (0 to infinity) in BALB/c mouse assessed as AUC of ([7-(2,6-Dichloro-phenyl)-5-methyl-benzo[1,2,4]triazin-3-yl]-[4-(2-pyrrolidin-1-yl-ethoxy)-phenyl]-amine) at 5 mg/kg, ip. In kind it is ADME, organism-based, Plasma. Further details: time infinity, dose 5 mg/kg, route intraperitoneal. The note with it: in vivo. The method in brief:
as §1

Each structure is given as a SMILES string.

Tyrosine-protein kinase Lck, sequence (P06239 whole entry): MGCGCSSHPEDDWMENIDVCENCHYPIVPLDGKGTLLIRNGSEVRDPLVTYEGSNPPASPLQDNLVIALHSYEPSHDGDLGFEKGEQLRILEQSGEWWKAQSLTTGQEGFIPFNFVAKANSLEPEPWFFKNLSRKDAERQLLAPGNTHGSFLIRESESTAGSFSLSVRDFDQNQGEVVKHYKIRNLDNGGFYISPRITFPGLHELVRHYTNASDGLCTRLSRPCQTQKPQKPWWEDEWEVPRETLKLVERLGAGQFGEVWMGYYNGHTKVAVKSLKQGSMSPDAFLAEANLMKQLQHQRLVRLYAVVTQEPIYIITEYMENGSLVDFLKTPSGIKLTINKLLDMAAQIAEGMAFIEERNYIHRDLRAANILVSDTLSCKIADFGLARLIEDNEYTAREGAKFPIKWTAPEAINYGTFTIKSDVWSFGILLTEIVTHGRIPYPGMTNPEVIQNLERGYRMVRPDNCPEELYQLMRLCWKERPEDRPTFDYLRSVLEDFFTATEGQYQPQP

On to `Cc1cc(-c2c(Cl)cccc2Cl)cc2nnc(Nc3ccc(OCC[N+]4([O-])CCCC4)cc3)nc12`, for which the inhibitory constant (Ki) in data set [1] is 11.7 nM; on Ephrin type-B receptor 4, 7.27 nM. Besides, the AUC(0-inf) was 5350 ng·h/mL in data set [2], 6520 ng·h/mL in [3], 6050 ng·h/mL in data set [4] and 4990 ng·h/mL in [5]. The C0 in data set [6] turned out to be 9030 ng/mL; in the data set with Mus musculus [7], 4100 ng/mL; in [8] it was 12200 ng/mL; with Rattus norvegicus [9], 1080 ng/mL. The half-life was 0.9 h in data set [10], 2.8 h in data set [11], 1.6 h in data set [12] and 2.3 h in data set [13]. Moreover, the Vd in [14] came out at 1.2 L/kg; in the data set on Mus musculus [15], 2.6 L/kg; in [16], 1.9 L/kg; in the data set with Rattus norvegicus [17], 3.3 L/kg. Moreover, the clearance in data set [18] was found to be 15.6 mL/min/kg; in [20] it was 13.8 mL/min/kg. Besides, the CL/F in data set [19] turned out to be 11.6 mL/min/kg; in [21], 17 mL/min/kg. In addition, the AUC in the data set on Mus musculus [22] stood at 1390 ng·h/mL; in the data set with Mus musculus [23], 1400 ng·h/mL.

By Ki is commonly meant a dissociation constant, usually derived from enzyme kinetics or from competition with a known ligand. Read a low Ki as tighter binding. For orientation: AUC(0-inf) means the area under the concentration-time curve extrapolated to infinity. A high value points to more exposure. As usually defined, the half-life is the time in which the quantity being followed falls by half. The low end stands for rapid decline, the high end for slow decline. In general, clearance refers to the volume of plasma or blood freed of the substance per unit of time. Read a low clearance as a low capacity for elimination. By CL/F is commonly meant clearance divided by bioavailability, as obtained after extravascular dosing. A word on the AUC: it is the area under the concentration-time curve, a measure of exposure.

Source of the values: ChEMBL document CHEMBL1147085, “Metabolism and pharmacokinetics of a novel Src kinase inhibitor TG100435 ([7-(2,6-dichloro-phenyl)-5-methyl-benzo[1,2,4]triazin-3-yl]-[4-(2-pyrrolidin-1-yl-ethoxy)-phenyl]-amine) and its active N-oxide metabolite TG100855 …” (Drug Metab Dispos, 2007).
